Most compounds without a hit are left out; they make up all but 3.2% or so of the library.
SF1 activator = activators of human nuclear receptor SF-1. Q13285. CHO-K1 Gal4-SF-1 LBD luciferase reporter; % increase over DMSO SF-1-specific signal. activation, % at 10 µM. 65,000 tested, 1.9% active. AID 522;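 active means activation above the mean activation of all tested compounds plus 3 SD, cut at about 50% in these data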
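material = CHO-K1 cells with Gal4–hSF-1 LBD chimera plus Gal4-driven luciferase | compound = 10 µM single point, 1% DMSO | incubation = 20 h compound exposure at 37 °C after 1 h cell settling | measured by = SteadyLite luciferase luminescence | evaluation = percent activation relative to DMSO median and mock-transfected background | control set = DMSO negative control and −SF1 background wells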
BAP1 block = inhibitors of human BAP1 deubiquitinase; 72,000 tested, 0.48% active; recombinant BAP1, Ub-AMC hydrolysis fluorescence kinetic; stronger effect = lower value; AID 436; activity remaining (% of control), % at 20 µM; Q92560;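 active means activity remaining at or below 50% of control, provided the compound also passes the data quality filters; inactive means the rest, including low values that fail the filters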;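 further: 100% = DMSO wells rate and 0% = substrate alone blank rate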
Target sequence (Q92560 whole entry, looked up): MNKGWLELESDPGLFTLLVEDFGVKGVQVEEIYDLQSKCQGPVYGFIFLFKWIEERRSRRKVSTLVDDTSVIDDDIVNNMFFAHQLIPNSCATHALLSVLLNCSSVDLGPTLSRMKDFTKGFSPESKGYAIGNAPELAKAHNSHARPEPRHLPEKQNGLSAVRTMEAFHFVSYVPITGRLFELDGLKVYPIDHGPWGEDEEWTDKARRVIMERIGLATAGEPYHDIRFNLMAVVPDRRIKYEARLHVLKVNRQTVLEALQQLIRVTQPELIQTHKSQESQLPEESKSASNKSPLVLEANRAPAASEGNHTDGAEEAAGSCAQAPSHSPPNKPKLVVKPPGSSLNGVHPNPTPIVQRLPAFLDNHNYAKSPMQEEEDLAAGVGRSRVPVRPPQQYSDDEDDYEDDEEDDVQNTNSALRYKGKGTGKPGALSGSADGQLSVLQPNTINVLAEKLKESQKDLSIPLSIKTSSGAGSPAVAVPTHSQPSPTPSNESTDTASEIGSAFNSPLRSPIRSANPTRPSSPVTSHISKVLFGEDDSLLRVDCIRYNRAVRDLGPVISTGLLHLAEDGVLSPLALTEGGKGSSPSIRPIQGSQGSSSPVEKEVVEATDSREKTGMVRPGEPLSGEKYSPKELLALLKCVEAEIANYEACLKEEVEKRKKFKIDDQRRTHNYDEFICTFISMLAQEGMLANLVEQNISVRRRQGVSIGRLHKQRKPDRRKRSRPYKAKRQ
RORA act = RORA (human) activation | CHO-K1 Gal4-RORA LBD luciferase reporter, luminescence; percent increase over mock-subtracted basal signal | activation, % at 10 µM | 65,000 tested, 1.5% active;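 active means activation above the mean of all tested compounds plus 3 SD, cut at about 49% in these data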;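 further: 0% = DMSO-treated RORA cells and 100% = added signal equal to DMSO minus mock-transfected cells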
JNK3 blocker = JNK3 (human) kinase inhibition; purified JNK3 kinase activity, HTS; 60,000 tested, 0.61% active; P53779; inhibition, % at 8 µM; in the data active means inhibition above about 17%;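 further: 0% = DMSO and 100% = reference inhibitor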
Ec RNAP inh = Escherichia coli RNA polymerase inhibition; P0A8V2; E. coli RNA polymerase, fluorescence transcription assay; inhibition, %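 (tested at 10 µM)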; 62,000 tested, 0.2% active; in the data active means inhibition above about 20%;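 further: 0% = enzyme without compound and 100% = no enzyme blank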
Starred values were filed as active, the others as inactive; nt = no result given.

SMILES	SF1 activator	BAP1 block	RORA act	JNK3 blocker	Ec RNAP inh
O=C(NCc1nc2ncc(Br)cc2[nH]1)c1ccccc1	13	90	-11	40*	-1
Cc1cc(C)c2c(N)c(C(=O)Nc3nccs3)sc2n1	-21	72	46	-9	6
NC(=O)c1oc2ccccc2c1NC(=O)c1nc2ccccc2s1	64*	85	83*	0	3
Cc1ccc(OC(=O)c2ccc([N+](=O)[O-])c(C)c2)c(-n2nc3ccccc3n2)c1	nt	151	nt	nt	nt
Cc1nc2cc(-c3cccc(Cl)c3)nn2c(N2CCN(C(=O)c3ccco3)CC2)c1C	24	nt	25	-3	-7
O=C(Nc1ccc2nc(-c3ccc(Br)o3)[nH]c2c1)c1ccco1	30	93	55*	-2	nt
CCOC(=O)c1cnc(-n2nc(C)cc2C)nc1NCc1ccccc1	-42	50	14	1	-1
O=C(Nc1cccc(F)c1)c1ccc2c(c1)OCO2	62*	72	31	2	4
COc1ccc(OC)c(N=c2oc3cc(O)ccc3cc2C(N)=O)c1	43	113	68*	3	8
CC1CCN(S(=O)(=O)c2ccc(NC(=O)Cn3nnc(-c4ccccc4)n3)cc2)CC1	5	62	32	11	4
O=c1c2c3c(sc2nc2n1CCCCC2)CCCC3	60*	87	106*	10	2
O=C(CSCc1cccc(F)c1)N1CCN(c2ccccc2)CC1	31	91	53*	nt	6
CCOc1cc(-c2nc(-c3ccccc3OC)no2)cc(OCC)c1OCC	-1	76	-7	-11	2
COc1ccc(OC)c(NC(=O)COc2ccc(S(=O)(=O)NC(C)C)cc2)c1	-21	84	-14	2	21*
CCc1nnc2c3cnn(-c4ccccc4)c3ncn12	1	98	83*	9	2
CCn1nc(NC(=O)c2cccnc2)c2cc3ccccc3nc21	7	90	3	-11	8
O=C(NCCCN1CCCC1=O)c1ccc2c(c1)OCO2	10	95	-4	-6	5
CCOCC(=O)Nc1nnc(C)s1	10	109	19	4	6
Cc1ccc(NC(=O)c2ccc(OC(=O)c3ccco3)cc2)cc1	52*	nt	51*	-12	-2
CCOc1ccc2nc(N3CCC(C(=O)N4CCN(c5ccccn5)CC4)CC3)sc2c1	15	89	73*	1	6
O=c1c2c3c(sc2nc2n1CCCCC2)CCCCC3	42	86	55*	2	8
Cn1c2ccccc2c2ncn(CCC3=CCCCC3)c(=O)c21	51*	318	48	8	-2
CC(C)(C)n1nnnc1C(c1cccnc1)N1CCN(C(=O)c2ccco2)CC1 (stereo not drawn)	-2	110	-17	-4	8
Brc1ccccc1-c1nc(-c2ccccc2)no1	-9	100	15	3	2
O=S(=O)(c1ccc(N2CCN(S(=O)(=O)c3ccc4c(c3)OCCO4)CC2)nc1)N1CCCC1	6	59	-16	-7	7
SMILES	SF1 activator	BAP1 block	RORA act	JNK3 blocker	Ec RNAP inh
CS(=O)(=O)N1CCCC(C(=O)NC2CCCCCCC2)C1 (stereo not drawn)	-20	118	-3	-6	-8
CC1(C)NC(=O)N(CC(O)CN2CCCCC2)C1=O (stereo not drawn)	51*	99	9	4	6
CCOC(=O)N1CCN(C(=O)C2CCCN(c3nc4ccc(OCC)cc4s3)C2)CC1 (stereo not drawn)	-12	99	34	-1	6
COc1cccc(-c2cc(C(=O)Nc3c(C)nn(Cc4ccccc4)c3C)no2)c1	21	88	35	0	10
Cn1c(=O)c2cc(S(=O)(=O)NCCC(=O)NC3CCCCCCC3)ccc2n(C)c1=O	3	93	-16	-3	2
COc1ccc(Nc2nc(C)c3ccccc3n2)cc1	99*	92	55*	-4	2
CCSC1(SCC)N=C(N)C2(C#N)C(c3ccc(OC)c(OC)c3OC)C12C#N (stereo not drawn)	-11	105	-22	0	7
O=C(CCCC(=O)n1cnc2ccccc21)n1cnc2ccccc21	0	94	-10	1	-4
COc1ccccc1C(=O)N1CCCN(C(=O)c2ccccc2OC)CC1	-19	93	4	5	5
CC1CCN(S(=O)(=O)c2ccc(Cl)cc2)CC1	-12	102	-6	4	10
O=C(Nc1nc2ccccc2n1CCN1CCCC1)c1ccc(Cl)cc1	55*	75	99*	-6	4
CCCCSc1nnc(-c2c[nH]c3ccccc23)n1C	57*	99	32	-4	14
O=C1N/C(=C\c2ccccc2)c2ccccc21	63*	nt	51*	6	6
COc1ccc(NC(=O)c2ccco2)cc1NC(=O)c1ccc(C)cc1	-8	102	6	4	8
O=C(c1nn2c(c1Cl)NC(c1ccccc1)CC2C(F)(F)F)N1CCCCC1 (stereo not drawn)	nt	100	nt	nt	nt
COc1cccc(NC(=O)C2CCCN(S(=O)(=O)c3ccc(-n4cnnn4)cc3)C2)c1 (stereo not drawn)	2	97	-16	-2	-1
Cc1cccc(NC(=O)c2sc3nc(-c4ccccc4)cn3c2C)n1	11	209	32	-2	nt
C/C(NC1CCCC1)=C(/C#N)C(N)=O	-8	109	-1	32*	4
Clc1ccc(-c2nnc(-c3ccccc3Cl)o2)cc1	19	102	86*	2	1
O=C(CSCC(=O)N1CCOCC1)Nc1nc(-c2ccc3c(c2)OCO3)cs1	48	97	52*	-2	7
Cc1nc(N)sc1-c1csc(Nc2ccccn2)n1	31	82	57*	2	nt
O=C(Cn1cnc2ccccc2c1=O)c1ccc2c(c1)OCCO2	75*	108	39	6	-2
O=C(CN1CCOCC1)Nc1ccc(-c2nc3ccccc3[nH]2)cc1	52*	109	38	-5	3
Cc1nnc(N)nc1C	8	nt	-12	6	7
Cc1cc(C(=O)Nc2sc(C)c(-c3ccc(F)cc3)c2C(N)=O)no1	85*	277	38	0	1
SMILES	SF1 activator	BAP1 block	RORA act	JNK3 blocker	Ec RNAP inh
CCCc1cc(C(=O)NCc2cccs2)no1	50*	91	37	1	8
Cc1ccc(S(=O)(=O)n2nc(C)c(Br)c2C)c(C)c1C	-12	82	-24	0	9
COC(=O)c1sccc1NC(=O)CN1CCN(c2ccc(F)cc2)CC1	9	144	-5	47*	8
CN(C)c1nc(N)nc(CSc2nc3cc(Cl)ccc3o2)n1	17	nt	16	2	3
COC(=O)CCC(=O)c1oc2ccc(Br)cc2c1N	0	50	-19	6	nt
COc1ccc(-c2nc(-c3ccccc3OC)no2)cc1OC	44	95	56*	-2	3
COc1cc(NC(=O)c2ccc(COc3ccccc3Br)o2)cc(OC)c1OC	-27	60	-21	20*	4
O=C(c1ccc(Br)o1)N1CCN(c2ccc(F)cc2)CC1	-30	57	-5	1	10
